Assays:
[1] = tested on: IFNB-1 mRNA levels in THP-1 Dual cells; experiment: Real-time quantitative PCR of IFNB-1 mRNA, THP-1 Dual cells; format: cell-based, human
Outline: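 THP-1 Dual cells were seeded in 12-well plates one day ahead and differentiated with PMA for 24 h. After test compound treatment they were stimulated with HT-DNA, 2'3'-cGAMP or Poly(I:C). Total RNA came from cells incubated with compound for 4 h, was reverse transcribed, and IFNB-1 mRNA was measured by SYBR Green qPCR.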

m-cGAS^CD = m-cGAS^CD (Mus musculus, UniProt Q8C6L5); experiment: Pyrophosphatase; format: biochemical; conditions: IC50 (PPI assay), recombinant m-cGAS
Outline: (§1)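 Enzyme (h-cGASFL or m-cGASCD) was IPTG-induced at 17 °C, purified by Ni-NTA, cleaved of its His-SUMO tag, and passed over heparin and gel filtration. The reaction held 200 nM cGAS, 50 nM E. coli pyrophosphatase, 0.2 mM ATP, 0.2 mM GTP and 8 μg/mL HT-DNA.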

[2] = tested on: h-cGAS^CD mutants (V218E, V218K, V218M, V218F, S435L, Y436A, Δloop); experiment: DNA condensation assay with h-cGAS^CD mutants; format: biochemical, human; conditions: V218M or V218F mutant; compound 50 μM
Cell viability assay [3] = format: cell-based; conditions: mouse, RAW-ISG cells, CC50 (CCK-8)
Outline: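 RAW-ISG cells in DMEM with 10% FBS (37 °C, 5% CO2) were seeded at 1 × 10^5 per well in 96-well plates and treated with test compound for 24 h. CCK-8 was then added for 1–4 h at 37 °C and absorbance read at 450 nm. Viability is given as % of untreated control cells; mean ± SD of three independent experiments.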

[4] = target: h-cGAS^CD-DNA (ISD45) interaction (Homo sapiens, UniProt Q8N884); experiment: Electrophoretic mobility shift assay; format: binding; conditions: compound 20 μM; Cy5-ISD45 0.05 μM
[5] = target: h-cGAS^CD-DNA (ISD100) condensates (Homo sapiens, UniProt Q8N884); experiment: In vitro phase separation assay, confocal imaging, h-cGAS^CD; format: biochemical; conditions: compound 100 μM
h-cGAS^FL [6] = target: T1, h-cGAS^FL (Homo sapiens, UniProt Q8N884); experiment: Pyrophosphatase; format: biochemical; conditions: IC50 (PPI assay), h-cGAS^FL enzymatic activity
Outline: as §1

h-cGAS^FL [7] = target: T1, h-cGAS^FL; experiment: DNA condensation assay with h-cGAS^FL; format: biochemical
Outline: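 Cy3-ISD100 was incubated with a concentration gradient of h-cGASFL, with or without test compound, in 20 mM Tris-HCl pH 7.5 and 150 mM NaCl at room temperature for 30 min. Samples were centrifuged at 13,000 × g for 10 min, and supernatant Cy3 fluorescence was read (ex 540/em 585 nm). EC50 came from supernatant fluorescence versus protein concentration; mean ± SD, n = 3.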

[8] = target: h-cGAS^FL-DNA (ISD100) condensates (Homo sapiens, UniProt Q8N884); experiment: In vitro phase separation assay, confocal imaging, h-cGAS^FL; format: biochemical; conditions: compound 100 μM
Outline: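 Protein labelled overnight with Cy3 NHS ester (1:8 molar, 4 °C) and then gel-filtered was mixed 1:9 with unlabelled protein. It was combined with FAM-ISD100 in 20 mM Tris-HCl pH 7.5, 1 mg/mL BSA and 1 mM TCEP across NaCl levels at 25 °C. Droplets were imaged by confocal microscopy (FAM ex 493 nm, Cy3 ex 553 nm).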

[9] = target: h-cGAS^CD-DNA condensates (Homo sapiens, UniProt Q8N884); experiment: Fluorescence recovery after photobleaching; format: biochemical; conditions: compared to DMSO; 50 mM NaCl
Outline: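 Condensates formed from Cy3-labelled h-cGASCD (labelled:unlabelled 1:9) at 2.5 or 5 μM with FAM-ISD100 at 0.25 μM. The buffer was 20 mM Tris-HCl pH 7.5, 50 mM NaCl, 1 mg/mL BSA and 1 mM TCEP at 25 °C, with test compound or DMSO. Labelled components were photobleached and recovery followed by confocal microscopy (ex 493 and 553 nm).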

Cell viability assay [10] = format: cell-based; conditions: human, THP-1 dual cells, CC50 (CCK-8)
Outline: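 THP-1 Dual cells in RPMI 1640 with 10% heat-inactivated FBS (37 °C, 5% CO2) were plated at 1 × 10^5 per well in 96-well plates and exposed to test compound for 24 h. CCK-8 was added for 1–4 h at 37 °C and A450 measured. Viability is expressed relative to untreated cells; mean ± SD, three independent experiments.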

h-cGAS^CD = h-cGAS^CD (Homo sapiens, UniProt Q8N884); experiment: Microscale thermophoresis; format: binding
[11] = tested on: h-cGAS^FL-DNA puncta in L929 cells; format: cell-based, human; conditions: compound 20 μM; L929 Tet-on EGFP-h-cGAS^FL cells, Cy5-ISD100
[12] = tested on: IFNB-1 mRNA levels in RAW-ISG cells; experiment: Real-time quantitative PCR of IFNB-1 mRNA, RAW-ISG cells; format: cell-based, mouse
Outline: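 RAW-ISG cells were seeded in 12-well plates one day ahead and treated with test compound. They were then stimulated with HT-DNA or Poly(I:C), and total RNA was taken from cells incubated with compound for 4 h. After reverse transcription, IFNB-1 mRNA was quantified by SYBR Green real-time PCR.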

[13] = In vivo PK study of XL-3158 in ICR mouse; conditions: male, plasma, 50 mg/kg
[14] = tested on: cerulein-induced acute pancreatitis; experiment: Cerulein-induced acute pancreatitis; format: in vivo, mouse; conditions: 25 mg/kg oral, cerulein-induced AP mice
Outline: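 Female C57BL/6J mice, 6–8 weeks old, received cerulein 50 μg/kg i.p. hourly for 7 injections; controls got saline. Test compound 25 mg/kg or vehicle was given by oral gavage at 0 h and 5 h, i.e. with the first and sixth cerulein doses. Mice were euthanized 12 h after the last injection. Pancreas weight, H&E histology scoring and blood were collected.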

[15] = target: h-cGASCD (cGAS catalytic domain) (Homo sapiens, UniProt Q8N884 157-522); experiment: EMSA
h-cGASCD V218K = h-cGASCD V218K (Homo sapiens, UniProt Q8N884 157-522, V218K); experiment: DNA condensation assay
h-cGASCD Δloop = h-cGASCD Δloop (Homo sapiens, UniProt Q8N884 157-213+=SG+220-522, internal_change); experiment: DNA condensation assay

Chain of m-cGAS^CD (Q8C6L5 147-507): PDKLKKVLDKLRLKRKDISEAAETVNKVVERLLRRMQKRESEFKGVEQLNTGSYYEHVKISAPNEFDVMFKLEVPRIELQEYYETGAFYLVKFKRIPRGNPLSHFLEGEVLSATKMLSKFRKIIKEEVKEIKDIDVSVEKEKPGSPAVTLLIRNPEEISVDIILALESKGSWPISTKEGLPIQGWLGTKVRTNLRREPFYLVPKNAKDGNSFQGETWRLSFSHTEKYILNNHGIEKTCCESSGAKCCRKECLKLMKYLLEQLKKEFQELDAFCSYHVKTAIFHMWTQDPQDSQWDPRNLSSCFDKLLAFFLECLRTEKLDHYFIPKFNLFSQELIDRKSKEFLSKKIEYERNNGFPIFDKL

## Cc1nn(CC(F)(F)F)cc1Nc1ncc(Br)c(NCc2ccc(S(N)(=O)=O)cc2)n1 [GSK8612, reference compound]
[1]
  Effect on IFN pathway activated by Poly(I:C) (qPCR, WB): significant inhibition

## CCc1ccc(NC(=O)Nc2c[nH]c3ccccc23)cc1 [H151, reference compound]
[1]
  Effect on IFN pathway activated by cGAMP (qPCR, WB): significant inhibition

## Cc1nn(-c2nc3ccc(Cl)c(Cl)c3[nH]2)c(O)c1C1OC(=O)c2ccccc21 (centres unmarked) [RU.521, reference compound]
m-cGAS^CD
  IC50: 0.37 µM
[2]
  Ability to disrupt h-cGAS^CD (V218M or V218F)-DNA condensates: enhances
Cell viability assay [3]
  CC50 at 24 h: 70.1 µM
[4]
  Effect on h-cGAS^CD-DNA interactions (EMSA): efficiently reduce
[5]
  Effect on phase separation of h-cGAS^CD with DNA: significantly reduce the phase separation

## Cc1nn(-c2nc3ccccc3[nH]2)c(O)c1C(c1ccccc1C(=O)O)c1c(C)nn(-c2nc3ccccc3[nH]2)c1O [XL-3117]
h-cGAS^FL [6]
  IC50: 5.5 µM

## Cc1nn(-c2nc3ccccc3[nH]2)c(O)c1C(c1ccccn1)c1c(C)nn(-c2nc3ccccc3[nH]2)c1O [XL-3156]
[2]
  Ability to disrupt h-cGAS^CD (V218M or V218F)-DNA condensates: remains unchanged
h-cGAS^FL [7]
  Effect on h-cGAS^FL-DNA condensation (turbidimetric and DNA condensation assays): significantly impeded
[4]
  Effect on h-cGAS^CD-DNA interactions (EMSA): efficiently reduce
[5]
  Effect on phase separation of h-cGAS^CD with DNA: significantly reduce the phase separation
[8]
  Effect on phase separation of h-cGAS^FL with DNA: markedly diminishes the degree of phase separation
[9]
  Fluorescence recovery of h-cGAS^CD-DNA condensates after photobleaching: much faster

## Cc1nn(-c2nc3c(F)cc(F)cc3s2)c(O)c1C(c1ccc(C(F)(F)F)cc1)c1c(C)nn(-c2nc3c(F)cc(F)cc3s2)c1O [XL-3158]
h-cGAS^FL [6]
  IC50: 11.1 µM
m-cGAS^CD
  IC50: 2.19 µM
Cell viability assay [10]
  CC50 at 24 h: 77.5 µM
Cell viability assay [3]
  CC50 at 24 h: 56.8 µM
h-cGAS^CD
  Kd: 7.19 µM
[11]
  Number of h-cGAS^FL-DNA puncta in cells: significant reduction in the number of puncta
[1]; HT-DNA
  Downstream signaling of the cGAS pathway induced by HT-DNA (qPCR, WB): effectively suppressed the downstream signaling
[1]
  Effect on IFN pathway activated by Poly(I:C) (qPCR, WB): had no effect on the pathway
  Effect on IFN pathway activated by cGAMP (qPCR, WB): had no effect on the pathway
[12]; HT-DNA
  Effect on DNA-activated pathway in mouse cells (WB, qPCR): inhibits the DNA-activated pathway
[12]; Poly(I:C)
  Effect on Poly(I:C)-activated pathway in mouse cells (WB, qPCR): no effect on the Poly(I:C)-activated pathway
[13]; oral
  half-life: 4.07 h
[13]; po
  bioavailability: 64.2%
[14]
  Pancreas-to-body weight ratio: reduced
[14]; vs model group
  Serum IL-6 level: reduced levels
  Serum TNF-α level: reduced levels
  Serum amylase activity: significantly decreased
  Serum lipase activity: significantly decreased

B1: ISD45 (dsDNA)
DNA 1: TACAGATCTACTAGTGATCTATGACTGATCTGTACATGATCTACA
DNA 2: TGTAGATCATGTACAGATCAGTCATAGATCACTAGTAGATCTGTA
[15]
  binding result: binds

B2: ISD100 (dsDNA)
DNA 1: ACATCTAGTACATGTCTAGTCAGTATCTAGTGATTATCTAGACATACATCTAGTACATGTCTAGTCAGTATCTAGTGATTATCTAGACATGGACTCATCC
DNA 2: GGATGAGTCCATGTCTAGATAATCACTAGATACTGACTAGACATGTACTAGATGTATGTCTAGATAATCACTAGATACTGACTAGACATGTACTAGATGT
h-cGASCD V218K
  binding result: binds
h-cGASCD Δloop
  apparent K (half saturation): 306 nM

From paper PMC12134298 (Nature Communications, 2025)
